In ChEMBL document CHEMBL1914440, “Discovery of potent, selective, and orally bioavailable alkynylphenoxyacetic acid CRTH2 (DP2) receptor antagonists for the treatment of allergic inflammatory diseases” (J Med Chem, 2011):
≈ marks a conversion by molar mass, not a printed value.

Experiments:
Cytochrome P450 2C9 = Cytochrome P450 2C9 (Homo sapiens, UniProt P11712); assay: Inhibition of human recombinant CYP2C9 expressed in baculovirus infected insect cells preincubated for 15 mins measured after 30 mins by luminescence analysis; assay type: ADME
Cytochrome P450 2C9, sequence (P11712 whole entry): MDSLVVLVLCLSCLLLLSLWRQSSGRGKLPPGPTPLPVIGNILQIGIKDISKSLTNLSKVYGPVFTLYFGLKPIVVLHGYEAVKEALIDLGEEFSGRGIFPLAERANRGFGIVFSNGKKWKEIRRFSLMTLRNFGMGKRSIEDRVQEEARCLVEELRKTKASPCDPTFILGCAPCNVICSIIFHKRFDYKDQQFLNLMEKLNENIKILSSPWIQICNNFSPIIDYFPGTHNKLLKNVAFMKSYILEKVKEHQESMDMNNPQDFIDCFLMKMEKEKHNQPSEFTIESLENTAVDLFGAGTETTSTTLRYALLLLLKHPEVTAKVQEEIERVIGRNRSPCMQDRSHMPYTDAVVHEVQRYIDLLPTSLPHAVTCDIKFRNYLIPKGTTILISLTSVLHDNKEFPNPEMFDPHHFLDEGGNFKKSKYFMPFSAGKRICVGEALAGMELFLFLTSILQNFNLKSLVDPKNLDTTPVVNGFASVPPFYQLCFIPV

[1] = biological target: Prostaglandin E2 receptor EP2 subtype (Homo sapiens) (UniProt P43116); assay: Inhibition of EP2 receptor at 10 uM
Prostaglandin E2 receptor EP2 subtype (Homo sapiens), sequence (P43116 whole entry): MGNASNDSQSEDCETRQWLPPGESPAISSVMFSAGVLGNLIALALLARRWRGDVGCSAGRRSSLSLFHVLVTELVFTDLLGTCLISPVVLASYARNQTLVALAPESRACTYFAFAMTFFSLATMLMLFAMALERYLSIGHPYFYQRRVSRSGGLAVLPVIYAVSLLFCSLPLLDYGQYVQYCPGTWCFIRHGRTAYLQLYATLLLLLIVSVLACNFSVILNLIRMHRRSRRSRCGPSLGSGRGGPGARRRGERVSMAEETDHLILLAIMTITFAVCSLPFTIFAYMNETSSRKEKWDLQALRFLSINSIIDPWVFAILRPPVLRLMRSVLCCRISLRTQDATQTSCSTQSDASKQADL
Method in brief: (§1)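 Selectivity screen: panel of 50 receptor and ion-channel targets, tested at 10 μM; EP2 by binding assay; GABA-gated Cl− channel from rat. Result expressed as % inhibition.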

[2] = Clearance in BALB/c mouse at 0.2 mg/kg, iv and 1 mg/kg, po by LC/MS/MS analysis; assay type: ADME, organism-based; conditions: in vivo
Method in brief: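 Low-dose cassette PK in mouse: 0.2 mg/kg iv and 1 mg/kg po.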

[3] = Apparent permeability across human Caco2 cells at 1 uM after 2 hrs by LC/MS/MS analysis; assay type: ADME, cell-based; conditions: Caco-2
[4] = biological target: T1, Prostaglandin D2 receptor 2 (Homo sapiens, UniProt Q9Y5Y4); assay: Antagonist activity at human CRTH2 expressed in human CHO cells by cellular dielectric spectroscopy
T1 sequence (Q9Y5Y4 whole entry): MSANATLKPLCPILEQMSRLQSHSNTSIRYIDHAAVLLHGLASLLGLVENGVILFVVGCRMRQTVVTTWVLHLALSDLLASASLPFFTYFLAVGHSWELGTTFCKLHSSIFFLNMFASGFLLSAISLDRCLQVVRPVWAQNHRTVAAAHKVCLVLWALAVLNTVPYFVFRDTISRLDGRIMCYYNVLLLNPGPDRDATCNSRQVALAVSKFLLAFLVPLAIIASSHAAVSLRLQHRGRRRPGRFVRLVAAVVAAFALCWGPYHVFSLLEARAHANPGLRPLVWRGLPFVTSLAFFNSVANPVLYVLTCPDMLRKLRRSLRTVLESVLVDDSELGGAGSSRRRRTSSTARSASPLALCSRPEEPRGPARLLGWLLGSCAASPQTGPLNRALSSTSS

[5] = biological target: T1, Prostaglandin D2 receptor 2; assay: Displacement of [3H]PGD2 from human CRTH2 expressed in chinese hamster CHO cells by liquid scintillation counting in the presence of 0.1% BSA; assay type: cell-based
Method in brief: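 Scintillation proximity assay on 2–5 μg human CRTH2 membranes with WGA-SPA beads and 1.5 nM [3H]PGD2. Buffer: 10 mM HEPES/KOH pH 7.4, 10 mM MnCl2, protease inhibitors, 1% DMSO, 0.1% BSA. Incubated 90 min at room temperature with shaking. Nonspecific binding defined with 1 μM PGD2. Ki by Cheng–Prusoff, mean of at least three independent dose–response experiments.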

[6] = Intrinsic clearance in human liver microsomes assessed per mg of protein at 1 uM by LC/MS/MS analysis; assay type: ADME, Microsome
[7] = biological target: T1, Prostaglandin D2 receptor 2; assay: Antagonist activity at human CRTH2 expressed in […] by cellular dielectric spectroscopy in the presence of PGD2 and 0.1% BSA; assay type: functional, cell-based
Method in brief: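 CHO-CRTH2 cells grown in HAM's F12 with 10% FCS and 400 μg/mL Geneticin, seeded at 100000 cells/well, 24 h at 37 °C. Washed in HBSS plus 10 mM HEPES pH 7.4 with 1% DMSO and 0.1% BSA. Compound added, then PGD2 at its EC80.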

[8] = Oral bioavailability in BALB/c mouse at 1 mg/kg by LC/MS/MS analysis; assay type: ADME, organism-based; conditions: in vivo
Method in brief: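 Oral bioavailability in mouse from a 1 mg/kg po dose given in a cocktail (cassette) experiment.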

[9] = biological target: T2, Prostaglandin D2 receptor 2 (Mus musculus, UniProt Q9Z2J6); assay: Displacement of [3H]PGD2 from mouse CRTH2 expressed in human HEK cells by liquid scintillation counting; assay type: cell-based, HEK293
T2 sequence (Q9Z2J6 whole entry): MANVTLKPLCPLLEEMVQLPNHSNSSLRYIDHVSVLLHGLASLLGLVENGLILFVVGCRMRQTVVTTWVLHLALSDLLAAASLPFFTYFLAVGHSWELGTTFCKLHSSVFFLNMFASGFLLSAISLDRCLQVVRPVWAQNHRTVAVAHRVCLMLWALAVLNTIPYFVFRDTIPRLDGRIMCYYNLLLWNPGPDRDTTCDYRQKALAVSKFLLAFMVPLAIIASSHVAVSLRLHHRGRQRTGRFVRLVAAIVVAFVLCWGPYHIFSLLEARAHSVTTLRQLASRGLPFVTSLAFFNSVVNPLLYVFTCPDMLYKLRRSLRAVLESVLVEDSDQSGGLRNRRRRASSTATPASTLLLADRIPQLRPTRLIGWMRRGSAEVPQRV
Method in brief: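 Mouse CRTH2 cDNA stably expressed in HEK293(EBNA) cells (hygromycin-selected) and membranes made by nitrogen cavitation. SPA competition uses 2–5 μg membranes, 1.5 nM [3H]PGD2, HEPES/KOH pH 7.4 with 10 mM MnCl2, 1% DMSO, 90 min at room temperature. Nonspecific binding defined with 1 μM PGD2. Ki by Cheng–Prusoff, ≥3 independent experiments.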

[10] = biological target: T1, Prostaglandin D2 receptor 2; assay: Displacement of [3H]PGD2 from human CRTH2 expressed in chinese hamster CHO cells by liquid scintillation counting; assay type: cell-based
Method in brief: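 Scintillation proximity competition assay: 2–5 μg human CRTH2 cell membranes, 1.5 nM [3H]PGD2, WGA-SPA beads, 10 mM HEPES/KOH pH 7.4, 10 mM MnCl2, protease inhibitors, 1% DMSO; 90 min, room temperature, shaking. Nonspecific binding defined with 1 μM PGD2. Ki by Cheng–Prusoff, mean of ≥3 independent dose–response experiments.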

Rattus norvegicus = species on record: Rattus norvegicus; assay: Inhibition of rat GABA gated chloride ion channel at 10 uM; method in brief: as §1
[11] = Half life in BALB/c mouse at 1 mg/kg, po by LC/MS/MS analysis; assay type: ADME, organism-based; parameters: dose 1 mg/kg, route oral; conditions: in vivo
[12] = Intrinsic clearance in rat liver microsomes assessed per mg of protein at 1 uM by LC/MS/MS analysis; assay type: ADME, Microsome
[13] = Kinetic solubility of the compound in 2% DMSO; assay type: physicochemical; conditions: read-out: Kinetic_solubility
[14] = Percentage unbound in rat plasma; assay type: ADME, cell-free
[15] = Lipophilicity, log D of the compound at pH 7.4; assay type: physicochemical; conditions: buffer
[16] = Kinetic solubility of the compound in phosphate buffered saline; assay type: physicochemical; conditions: read-out: Kinetic_solubility
[17] = Volume of distribution at steady state in BALB/c mouse at 0.2 mg/kg, iv and 1 mg/kg, po by LC/MS/MS analysis; conditions: in vivo, read-out: Vdss
[18] = Percentage unbound in mouse plasma; assay type: ADME, cell-free
[19] = Percentage unbound in human plasma; assay type: ADME, cell-free
[20] = Half life in BALB/c mouse at 0.2 mg/kg, iv by LC/MS/MS analysis; assay type: ADME, organism-based; parameters: dose 0.2 mg/kg, route intravenous; conditions: in vivo
[21] = Clearance in BALB/c mouse at 5 mg/kg, po by LC/MS/MS analysis; assay type: ADME, organism-based; parameters: dose 5 mg/kg, route oral; conditions: in vivo
[22] = Half life in BALB/c mouse at 1 mg/kg, iv and 5 mg/kg, po by LC/MS/MS analysis; assay type: ADME, organism-based; conditions: in vivo
[23] = Thermodynamic solubility of the compound in aqueous solution at pH 7.4; assay type: physicochemical; conditions: read-out: Therm_solubility
[24] = Thermodynamic solubility of the compound in 50 mM phosphate buffered saline at pH 7.4; assay type: physicochemical; conditions: read-out: Therm_solubility
Method in brief: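 Thermodynamic solubility measured in 50 mM PBS at pH 7.4.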

[25] = Half life in Sprague-Dawley rat at 1 mg/kg, iv and 5 mg/kg, po by LC/MS/MS analysis; assay type: ADME, organism-based; conditions: in vivo

Compound | Papp at 2 h, 1 µM [3] [×10⁻⁶ cm/s] | microsomal CLint at 1 µM [6] [µL/min/mg] | Ki [10] [nM] | microsomal CLint at 1 µM [12] [µL/min/mg] | fraction unbound [14] | logD [15] | fraction unbound [18] | fraction unbound [19] | CL/F [21] [mL/min/kg] | half-life [22] [h] | also measured
O=C(O)COc1ccc(Cl)cc1C#Cc1cccc(Cl)c1 | 18.4 | 12 | 29 | 27 | < 0.003 | 0.5 | < 0.003 | < 0.003 |  |  | IC50 (Cytochrome P450 2C9): 1440 nM; inhibition [1]: 66%; clearance [2]: 16.7 mL/min/kg; IC50 [4]: 114 nM; IC50 [5]: 29 nM; IC50 [7]: 1200 nM; bioavailability [8]: 82%; Ki [9]: 37.4 nM; inhibition (Rattus norvegicus): 76%; half-life [11]: 1.6 h; solubility kinetic [13]: > 200 µM; solubility kinetic [16]: > 200 µM; Vd [17]: 0.3 L/kg; half-life [20]: 0.3 h
CN(C)S(=O)(=O)c1cncc(C#Cc2cc(Cl)ccc2OCC(=O)O)c1 | 1.8 |  | 37 |  | 0.057 | -1.4 | 0.034 | 0.033 | 13.3 | 4.4 | solubility thermodynamic [23]: 193 µg/mL (≈ 489 µM)
CCCS(=O)(=O)c1cccc(C#Cc2cc(Cl)ccc2OCC(=O)O)c1 | 11.8 | 11 | 9 | < 10 | 0.01 |  | 0.024 | 0.008 | 5 | 2.2 | solubility thermodynamic [24]: 760 µg/mL (≈ 1930 µM); half-life [25]: 4.4 h
